Screens (PubChem BioAssay)
XBP1 UPR activ – adaptive UPR (XBP1) activation. CHO-XBP1 luciferase reporter, IRE1-XBP1 UPR activation, luminescence; percent of tunicamycin response, DMSO as zero. activation, % at 20 µM. actives 0.33% (n = 330,000);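 active = versus positive control, 20 µM dose yields 30% or more activation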;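 also: 100% = tunicamycin at 10 µg/mL and 0% = DMSO only wells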
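Assay system: IRE1-XBP1 luciferase reporter CHO line. Input: 1000 cells/well. Buffer or medium: F12 with 10% serum. Doses: 20 µM, 1% DMSO. Times: overnight seeding at 37 °C, 6 h compound treatment at 37 °C. Technique: Steady-Glo luciferase glow luminescence, 10 min after reagent addition.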
CHOP inh – CHOP inhibition in unfolded protein response. actives 3.8% (n = 220,000). CHO-K1 CHOP-promoter luciferase, tunicamycin-induced, 15-18 h. inhibition, % at 10 µM;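 active = compounds that reduced the stress-induced luciferase reporter signal by more than about 70% of percent inhibition, limit read from the data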;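 also: 0% = tunicamycin plus vehicle and 100% = wells without tunicamycin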
Dynein transport – blocks dynein driven cargo transport along microtubules | actives 0.47% (n = 220,000) | 3617.4 mouse cells, GR-EGFP nuclear translocation imaging; test concentration mostly 20 µM; stimulated with dexamethasone, 1 µM; stronger effect = lower value | AID 1381 | z-score, hits read low;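 active = plate z-score of nuclear minus cytoplasmic receptor signal below a set negative limit, without overly bright fluorescence or cell loss, cut at about -3.5 in these data, passing the limit was not always enough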;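 also: z-score of nuclear minus cytoplasmic ring GR-EGFP intensity difference per well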
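Buffer or medium: tet-free, stripped-serum medium; Also added: dexamethasone, 1.0 µM final; Technique: high-content fluorescence imaging after fixation; Times: 48 h induction, 1 h compound, 30 min dex at 37 °C; Read-out: per-cell GR-EGFP intensity, nucleus versus surrounding cytoplasmic ring, well-averaged.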
Lmaj promast – inhibitors of Leishmania major promastigote growth; AID 1063; Leishmania major promastigotes, resazurin fluorescence viability; inhibition, % at 10 µM; actives 9% (n = 200,000); in the data active = inhibition above about 50%;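 also: promastigotes grown with compound for 44 hours at 28 °C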
T cruzi inh – T. cruzi replication inhibition; inhibition, % (concentration not given with the values); T. cruzi beta-gal in NIH3T3, luminescence, 90 h; actives 1.4% (n = 300,000); AID 1885;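 active = mean inhibition across valid replicates above about 55%, limit read from the data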;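 also: signal also drops with host cell toxicity which is not excluded here; 0% = plate median of DMSO wells and 100% = zero luminescence signal; higher percent means less beta-gal luminescence so fewer parasites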
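System – NIH/3T3 host cells with β-galactosidase reporter T. cruzi · Doses – single 50 nL compound addition per well in DMSO · Reagent – 5000 T. cruzi trypomastigotes/well · Medium – Low-serum DMEM with 2% FBS · Timing – ≥90 h infection period, 3 h prior cell attachment · Evaluation – parasite load inhibition, % · Technique – GalScreen luminescence, 60 min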
UPR CHOP act – apoptotic UPR (CHOP) activation | CHO-CHOP luciferase reporter, luminescence; percent of tunicamycin response over DMSO baseline | activation, % at 10 µM | actives 0.34% (n = 330,000);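 active = at 10 µM dose, activation of 40% or more, normalized to positive control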;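 also: 100% = tunicamycin at 10 µg/mL and 0% = DMSO alone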
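measured by = luciferase luminescence | assay system = CHO-CHOP cells, stable luciferase reporter of PERK-eIF2a-CHOP signalling | amount = 500 reporter cells seeded per well | timing = 6 h compound exposure at 37 °C after overnight seeding | controls = positive tunicamycin 10 µg/mL, negative DMSO alone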
Active calls of the source: *; ? = inconclusive; . = no result given; ! = a repeat was not active. Only a selection was taken, and hits are over-represented in it overall.

SMILES | XBP1 UPR activ | CHOP inh | Dynein transport | Lmaj promast | T cruzi inh | UPR CHOP act
Cc1cccc(C)c1NC(=O)CSc1nc(COc2ccccc2)nc2ccccc12 | 2 | 88* | 0.047 | 38 | 1 | 0
COc1ccc(NC(=O)CN(C)C(=O)c2cn(-c3ccccc3)nc2-c2cccnc2)cc1 | -4 | . | . | . | -1 | -1
CCOC(=O)C1(CC2CCCCO2)CCN(Cc2cc(F)ccc2-n2cccn2)CC1 (configuration not stated) | 0 | 76* | -1.1 | 11 | -28 | -1
Cc1ccccc1OCc1nnc(SCC(=O)Nc2c(C)n(C)n(-c3ccccc3)c2=O)n1-c1ccccc1 | -4 | 40 | -0.18 | 59* | 1 | -3
CCc1c(C)c(C#N)c2nc3ccccc3n2c1-n1nc(C)cc1C | -2 | -4 | -0.42 | 0 | 1 | 0
CC(C)SCCCCOc1ccc2ccccc2c1 | 6 | -16 | -0.005 | 72* | 1 | 4
Cc1ccc2nc(-c3ccc(NS(=O)(=O)c4ccc(F)c(F)c4)cc3)sc2c1 | . | 85* | 0.39 | 5 | 12 | .
CC(C)C(=O)Nc1cccc2nsnc12 | -2 | 21 | -0.41 | 4 | 3 | -2
COc1ccc(S(=O)(=O)N(C)c2ccc(C(=O)Nc3c(C)n(C)n(-c4ccccc4)c3=O)cc2)cc1 | -6 | . | . | . | 2 | 1
OC1CCCN(Cc2ccc3c(c2)Cc2ccccc2-3)C1 (configuration not stated) | 1 | 57 | 0.29 | 73* | 45 | -1
COc1cccc(Nc2nc(-c3sc(NC(=O)CC(C)C)nc3C)cs2)c1 | -1 | 58 | -0.64 | 81* | -11 | 5
COc1ccc(C2CC(=O)C3=C(C2)Nc2ncnn2C3c2ccccc2C)c(OC)c1 (configuration not stated) | 3 | -23 | -0.3 | 100* | 61* | -1
Cc1cc(C)c(S(=O)(=O)NC2CCN(Cc3ccccc3)CC2)c(C)c1 | -1 | 31 | -0.66 | . | 9 | -2
Cn1c(=O)c([N+](=O)[O-])c(NCCc2ccccc2)c2ccccc21 | -3 | 11 | -0.15 | 31 | 59* | 0
CC1CCCC(NC(=O)COC(=O)CSc2ccc3ccccc3c2)C1C (configuration not stated) | -2 | 60 | 0.018 | 55* | 0 | -1
CN(C)CCC=C1c2ccccc2CCc2ccccc21 | -3 | 19 | 0.17 | 88* | . | 0
C/C(=N\NC(=O)c1ccc(NS(=O)(=O)c2cccs2)cc1)c1ccccn1 | -2 | 47 | 0.51 | . | 9 | 1
O=C(/C=C/c1ccc(Cl)c([N+](=O)[O-])c1)Nc1ccc(N2CCCC2)c(Cl)c1 | 9 | 96* | -1.3 | 79* | 5 | 5
N#CCCN(Cc1cccnc1)C(=O)Nc1ccccc1 | -3 | 9 | -0.63 | -6 | -9 | -1
CC(C)c1[nH]nc2c1C(C(C)C)C(C#N)=C(N)O2 (configuration not stated) | -2 | 35 | -0.6 | 69* | ? | -2
CCC(Oc1ccccc1)C(=O)Nc1ccc(C)c(S(=O)(=O)N2CCOCC2)c1 (configuration not stated) | -4 | . | . | . | 5 | 1
O=C1c2ccccc2C(=O)c2c(NCCCN(CCO)CCO)cccc21 | -7 | -3 | -0.61 | 100* | ? | -2
Cc1cc(C)n(Cc2ccc(NC(=O)c3ccc(COc4ccccc4Br)cc3)cc2)n1 | 2 | 43 | 1.3 | 56* | 60* | 4
Cc1ccc(N(CCC#N)C(=O)COC(=O)C2=COCCO2)cc1 | -2 | . | . | . | -12 | 0
Cc1ccc(CNC(=O)c2ccc([N+](=O)[O-])o2)cc1 | -1 | -14 | -1.1 | 76* | 47 | -2
SMILES | XBP1 UPR activ | CHOP inh | Dynein transport | Lmaj promast | T cruzi inh | UPR CHOP act
O=[N+]([O-])c1ccc(Cn2cc(-c3cccc(C(F)(F)F)c3)nn2)cc1 | -3 | . | . | . | 13 | 1
O=C(NNC(=O)c1cc(OCC(F)(F)F)ccc1OCC(F)(F)F)c1ccc(Cl)c(Cl)c1 | -1 | 82* | . | -9 | 15 | 0
NC(=O)c1ccsc1NC(=O)CSc1nnc(NC2CC2)s1 | 1 | . | . | . | . | -1
CCc1ccc(NC(=O)CNC(=O)[C@@H]2Cc3ccccc3CN2C(=O)OC(C)(C)C)cc1 | 0 | . | . | . | 10 | 1
CCCC(=O)Nc1cc(-c2nnc(OC)c3ccccc23)ccc1N1CCCCC1 | 1 | 72* | 0.18 | 40 | 45 | -1
COc1cc(OC)nc(Oc2cccc(Cl)c2C)n1 | -1 | . | . | . | -27 | -1
CCc1ccccc1OCCCCN1CCCC1 | 1 | 3 | -0.2 | 94* | 27 | -1
c1ccc(CNCC2COc3ccccc3O2)cc1 (configuration not stated) | 2 | 11 | 1.3 | 91* | -4 | 2
Cc1ccc(NC(=O)c2cnccn2)c(Br)c1 | 4 | . | . | . | 2 | 2
CCOC(=O)c1c(NC(=O)CC2Nc3cc(C)c(C)cc3NC2=O)sc(C)c1C (configuration not stated) | -1 | 74* | -0.91 | -1 | -10 | 2
Cc1ccc(CCNC(=O)C2CCC(=O)N(Cc3ccccc3F)C2)o1 (configuration not stated) | -3 | . | . | . | 12 | 4
N#C/C(=C\Nc1ccc2cn[nH]c2c1)c1nc(-c2ccccc2)cs1 | . | -66 | 1.3 | 8 | 45 | .
O=c1oc2ccccc2c(O)c1/C=N/c1ncccn1 | -1 | . | . | . | -27 | 0
CCOC(=O)N/N=C/c1c(F)c(F)c(F)c(F)c1F | 3 | -5 | 0.53 | 65* | -8 | -1
CN1Cc2c(N3CCOCC3)nc(SCc3ccccc3)c(C#N)c2CC1(C)C | 0 | 48 | -0.21 | 36 | 58* | 0
CC(=O)C[C@@H](O)CC(=O)[C@@H]1OC(=O)[C@H](C)CCCCc2ccccc21 | 0 | . | . | . | . | 0
Cc1cc(C)c2nc3s/c(=C/c4ccccc4)c(=O)n3c2c1 | . | -21 | -0.91 | -12 | . | .
CCCCc1ccc(N/C(N)=N/c2nc(C)cc(C)n2)cc1 | 13 | 54 | -0.98 | . | 75* | 13
O=[N+]([O-])c1ccc(-c2cnc(SC(c3ccccc3)c3ccccc3)[nH]2)cc1 | 6 | 73* | 0.53 | 32 | 49 | 2
COc1ccc(CC2(C)OC(c3ccccc3)=NN2C(C)=O)cc1 (configuration not stated) | 1 | 6 | 0.4 | 53* | -6 | 1
